# Assay results from different studies.
# Protocols differ between the studies behind these lines.
# CSF1R autoinhibited: Macrophage colony-stimulating factor 1 receptor, autoinhibited (CSF1R, Homo sapiens, UniProt P07333)
# CSF1R: Macrophage colony-stimulating factor 1 receptor (CSF1R, Homo sapiens, UniProt P07333)
# CSF1R Y969C: Macrophage colony-stimulating factor 1 receptor (CSF1R, Homo sapiens, UniProt P07333, Y969C)
SMILES,target,observed,action,technique,concentration,measurement,value
COc1cccc(CNC(=O)c2nc3scc(COCc4ccc(C(=O)O)cc4)c3c(=O)[nH]2)c1,CSF1R autoinhibited,cell-free assay,,competition with immobilised ligand,1 µM,remaining binding,100%
O=Nc1c(-c2c(O)[nH]c3ccccc23)[nH]c2ccccc12,CSF1R,cell-free assay,,,0.5 µM,remaining signal,83.2%
c1cnn2ncc(-c3ccnc(N4CCC45COC5)n3)c2c1,CSF1R,binding,,,1 µM,remaining binding,100%
CCCS(=O)(=O)Nc1ccc(F)c(C(=O)c2c[nH]c3ncc(-c4ccc(Cl)cc4)cc23)c1F,CSF1R,enzyme activity,inhibitor,,1 µM,inhibition,< 20%
CC(=O)C1=C(C)N(c2cccc(C(F)(F)F)c2)C(=O)N[C@@H]1c1ccc(C#N)nc1,CSF1R,cell-free assay,,competition with immobilised ligand,1 µM,remaining binding,99.4%
C[C@@H]1CCN(c2nccc(-c3cnn4ncccc34)n2)C1,CSF1R autoinhibited,binding,,,1 µM,remaining binding,78%
COc1cc(Cl)c(C(=O)N[C@@H](CN[C@H]2CC[C@@H](N)CC2)Cc2ccc(C#N)cc2)cc1-c1ccc(CN[C@H](C)c2ccc(C)cc2)o1,CSF1R,enzyme activity,inhibitor,,1 µM,remaining activity,111%
C=CC(=O)Nc1cc(Nc2nccc(Nc3cc(Cl)c(F)cc3C(C)(C)O)n2)c(OC)cc1N1CC[C@@H](N(C)C)C1,CSF1R,enzyme activity,inhibitor,,1 µM,inhibition,13%
COc1cc2ncnc(Nc3ccc(F)c(Cl)c3)c2cc1OCCCN1CCOCC1,CSF1R,cell-free assay,,,0.5 µM,remaining signal,110%
Nc1ncnc2occ(-c3ccc(NC(=O)Nc4cc(C(F)(F)F)ccc4F)cc3)c12,CSF1R autoinhibited,cell-free assay,,,20 µM,remaining signal,0.95%
FC(F)(F)c1ccc2c(c1)nc(-c1cccnc1)n2C1CC1,CSF1R autoinhibited,cell-free assay,,competition with immobilised ligand,1 µM,remaining binding,89%
Cc1ccc(C(=O)NCc2ccsc2)cc1C#Cc1cn(C(C)C)c2ncnc(N)c12,CSF1R,enzyme activity,inhibitor,,1 µM,activity vs control,8%
O=C(Nc1cnn(-c2csc(C(=O)NC3COC3)c2)c1)Nc1c(F)cccc1Cl,CSF1R,enzyme activity,inhibitor,,5 µM,remaining activity,98.9%
CCCOc1ccc([C@H]2[C@H](C(=O)O)[C@@H](c3ccc4c(c3)OCO4)CN2CC(=O)Nc2c(CC)cccc2CC)cc1,CSF1R autoinhibited,cell-free assay,,competition with immobilised ligand,1 µM,remaining binding,61%
CS(=O)(=O)Nc1cccc(-c2csc(NC(=O)CSc3nc4nccnc4c(=O)n3CCc3ccccc3)n2)c1,CSF1R,enzyme activity,inhibitor,,10 µM,inhibition,8%
CCCOc1ccc(OC)c(F)c1C(=O)c1ccc(C(=O)N[C@@H]2CNC[C@H]2NC(=O)c2ccc3[nH]ncc3c2)cc1,CSF1R Y969C,enzyme activity,inhibitor,,10 µM,remaining activity,57%
Nc1cnc(N2CCc3cc(S(=O)(=O)Nc4c(F)cc(Cl)cc4F)cc(N4CCCC4=O)c32)nc1,CSF1R autoinhibited,cell-free assay,,competition with immobilised ligand,1 µM,remaining binding,100%
CN(C)C1CCN(CC#Cc2nn(C3CCCC3)c3nc(NCc4ccccc4)ncc23)C1 (stereo not shown),CSF1R,enzyme activity,inhibitor,FRET,0.1 µM,inhibition,44%
COc1ccc2cc(OCC3(C(=O)O)CN(C(=O)c4ccc(F)cc4)C3)ccc2c1,CSF1R,cell-free assay,,competition with immobilised ligand,1 µM,remaining binding,100%
Cc1cc(NC(=O)c2cccc3cc(-c4cccc5[nH]nc(N)c45)ccc23)ccc1F,CSF1R Y969C,enzyme activity,inhibitor,,0.1 µM,activity vs control,30%
N#CCCc1ccc2c(c1)-c1[nH]c3ccc([N+](=O)[O-])cc3c1CC(=O)N2,CSF1R,cell-free assay,,,0.5 µM,remaining signal,43.4%
COc1cc2ncnc(Nc3ccc(Oc4ccccc4)c(C)c3C)c2cc1OC,CSF1R,enzyme activity,inhibitor,,1 µM,inhibition,8%
C[C@@H]1CN(c2cc(-c3nn(C)c4ccc(OC5(C)CC5)cc34)ncn2)C[C@H](C)O1,CSF1R autoinhibited,cell-free assay,,competition with immobilised ligand,1 µM,remaining binding,55%
Oc1ccc(-c2nc(-c3ccncc3)c(-c3ccc(F)cc3)[nH]2)cc1,CSF1R,cell-free assay,,,0.5 µM,remaining signal,96.9%
COc1ccnn2ncc(-c3ccnc(N(C)C)n3)c12,CSF1R autoinhibited,binding,,,1 µM,remaining binding,91%
CC(C)(C)c1nc2c(s1)c1nc(N)ncc1c1ccc(NS(=O)(=O)c3c(F)cccc3F)c(F)c12,CSF1R,enzyme activity,inhibitor,radiometric,1 µM,remaining activity,109%
CN(c1nccc(-c2cnn3ncccc23)n1)C1CC1,CSF1R,binding,,,1 µM,remaining binding,88%
Cc1cnc(NC2CCOCC2)nc1-n1cnc(C(=O)NC(CN)c2cc(F)cc(Cl)c2)c1 (stereo not shown),CSF1R,enzyme activity,inhibitor,radiometric,1 µM,remaining activity,103%
O=C1Nc2ccc(Cl)cc2C1=Cc1cc(Cl)c(O)c(Cl)c1,CSF1R,cell-free assay,,,0.5 µM,remaining signal,77.9%
Cc1ccc(NC(=O)c2ccc(C)c(C(F)(F)F)c2)cc1C#Cc1nn(C2CCC(O)CC2)c2ncnc(N)c12 (stereo not shown),CSF1R Y969C,cell-free assay,,,10 µM,remaining signal,13%
CCCCN(CCCC)C(=O)CN1C[C@@H](c2cc(OC)c3c(c2)OCO3)[C@H](C(=O)O)[C@H]1CC(C)(C)CCC,CSF1R autoinhibited,cell-free assay,,competition with immobilised ligand,1 µM,remaining binding,100%
CCN(CC)CCNC(=O)c1c(C)[nH]c(/C=C2\C(=O)Nc3ccc(F)cc32)c1C,CSF1R,cell-free assay,,,0.3 µM,inhibition,98%
N[C@@H]1CCN(c2nccc(-c3cnn4ncccc34)n2)C1,CSF1R autoinhibited,binding,,,1 µM,remaining binding,100%
CNC(=O)c1cc2c(Oc3ccc(NC(=O)C4(C(=O)Nc5ccc(F)cc5)CC4)cc3)ccnc2cc1OC,CSF1R Y969C,enzyme activity,inhibitor,radiometric,1 µM,inhibition,77%
